Results published in ChEMBL document CHEMBL1125539 (J Med Chem, 1992).

Tests used:
[1] = Growth inhibition of aerobic chinese hamster ovary fibroblast UV4 cells using an exposure time of 18 hours; assay type: functional, cell-based; settings: Cricetulus griseus, UV4, 18 h
Summary of the method: (§1)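 Log-phase CHO monolayers in 96-well trays seeded at 200 (AA8; text prints "A48") or 300 (UV4) cells/well in Alpha MEM + 10% FCS, grown 24 h, then exposed aerobically 18 h to five 2-fold serial dilutions in duplicate.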

[2] = CT10 ratio defined as ratio of CT10 (air) to that of CT10 (nitrogen)); assay type: functional
Summary of the method: (§2)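 Magnetically stirred 10-mL suspensions of late-log UV4 cells (10^6/mL), gassed continuously with 5% CO2 in air or N2. Cells and drug in medium pre-equilibrated 60 min under that gas before mixing. Samples removed periodically up to 8 h for clonogenic survival. CT10 = concentration (μM) × time (h) for 10% survival; ratio = CT10(air)/CT10(N2), using concentrations giving similar kill rates.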

Cricetulus griseus = organism: Cricetulus griseus; assay: Hypersensitivity factor was defined as the ratio of IC50(AA8) to IC50(UV4); assay type: functional
[3] = Growth inhibition of aerobic chinese hamster ovary fibroblast AA8 cell line using an exposure time of 18 hours; assay type: functional, cell-based; settings: Cricetulus griseus, CHO-AA8, 18 h; summary of the method: as §1
[4] = Hypoxic selectivity was measured as product of concentration and exposure time needed to reduce cell survival to 10% of control using UV4 cells at 10e6 /mL in the clonogenic assay; assay type: functional, Cricetulus griseus; summary of the method: as §2

Compound | IC50 [1] [µM] | CT10 ratio [2] [air/N2] | HF (Cricetulus griseus) | IC50 [3] [µM] | CT10 [4] [µM·h]
NC(=O)c1cc(N(CCCl)CCCl)c([N+](=O)[O-])cc1[N+](=O)[O-] | 108 | 60 | 6.8 | 470 | 2700
O=C(c1cc(N(CCCl)CCCl)c([N+](=O)[O-])cc1[N+](=O)[O-])N1CCOCC1 | 12 | 1.3 | 23 | 260 | 156
O=C(c1cc([N+](=O)[O-])ccc1N(CCO)CCO)N1CCOCC1 | 8400 | – | 1.3 | 10400 | –
O=[N+]([O-])c1ccc(N(CCO)CCO)c([N+](=O)[O-])c1 | 280 | – | 0.9 | 295 | –
CN(C)CCNC(=O)c1cc(N(CCCl)CCCl)c([N+](=O)[O-])cc1[N+](=O)[O-] | 68 | 70 | 4.2 | 260 | 1080
O=C(c1cc(N(CCO)CCO)c([N+](=O)[O-])cc1[N+](=O)[O-])N1CCOCC1 | 2600 | – | 1.1 | 2950 | –
CN(C)CCNC(=O)c1cc(N(CCO)CCO)c([N+](=O)[O-])cc1[N+](=O)[O-] | 3100 | – | 1.4 | 4110 | –
CN(C)CCNC(=O)c1cccc(N(CCCl)CCCl)c1 | 0.27 | – | 44 | 11 | –
CN(C)CCNC(=O)c1cc([N+](=O)[O-])ccc1N(CCCl)CCCl | 5.7 | 1.5 | 40 | 208 | 78
CN(C)CCNC(=O)c1cc(N(CCO)CCO)ccc1[N+](=O)[O-] | 8000 | 0.95 | 1.6 | 13200 | 11300
O=[N+]([O-])c1ccc(N(CCO)CCO)cc1 | 2950 | – | 1.1 | 3200 | –
NC(=O)c1cc(N2CC2)c([N+](=O)[O-])cc1[N+](=O)[O-] [TRETAZICAR] | 11.7 | 3.6 | 50 | 560 | –
NC(=O)c1cc(N(CCO)CCO)c([N+](=O)[O-])cc1[N+](=O)[O-] | 5900 | – | 1.1 | 6200 | >35000
O=C(c1cc([N+](=O)[O-])ccc1N(CCCl)CCCl)N1CCOCC1 | 68 | 1.15 | > 7 | > 500 | 2325
O=C(c1cc(N2CC2)c([N+](=O)[O-])cc1[N+](=O)[O-])N1CCOCC1 | 2.7 | 1.7 | 330 | 690 | 50
CN(C)CCNC(=O)c1cc([N+](=O)[O-])ccc1N(CCO)CCO | 4000 | – | 1.1 | 6700 | –
O=C(c1cc(N(CCCl)CCCl)ccc1[N+](=O)[O-])N1CCOCC1 | 15 | 1 | 19 | 243 | 450
CN(C)CCNC(=O)c1cc(N(CCCl)CCCl)ccc1[N+](=O)[O-] | 72 | 2.3 | 12 | 1140 | 465
O=C(c1cc(N(CCO)CCO)ccc1[N+](=O)[O-])N1CCOCC1 | 9200 | – | 1 | 11200 | –
